Assay results from ChEMBL document CHEMBL4152358, “In vitro and in vivo anti-inflammatory properties of imine resveratrol analogues” (Bioorg Med Chem, 2018).
Active and inactive are the calls of the source. The rule behind the calls is not given here.

Tests used:
RAW264.7 [1] = assay: Cytotoxicity against mouse RAW264.7 cells assessed as reduction in cell viability at 50 uM after 48 hrs by MTT assay; format: cell-based; conditions: raw264.7, 48 h
Summary of the method: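 RAW264.7 cells seeded at 2 x 10⁵/well and grown 24 h, then exposed to 25 or 50 µM (ethanol ≤1%) for 48 h. MTT 0.5 mg/mL added for 2 h at 37 °C, formazan dissolved in DMSO, OD read at 595 nm. Viability given relative to untreated control, mean SD.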

Peritoneal macrophage = assay: Cytotoxicity against C57/BL6 mouse peritoneal macrophages assessed as reduction in cell viability at 50 uM after 48 hrs by MTT assay; format: cell-based
RAW264.7 [2] = assay: Cytotoxicity against mouse RAW264.7 cells assessed as reduction in cell viability at >= 100 uM after 48 hrs by MTT assay; format: cell-based; conditions: raw264.7, 48 h
[3] = Antioxidant activity assessed as DPPH radical scavenging activity after 30 mins by spectrophotometric method; format: functional
Summary of the method: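 Left 30 min at room temperature in the dark and absorbance read at 510 nm. IC50 taken graphically from the linear range of the concentration versus scavenging plot. Run twice, each in triplicate.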

RAW264.7 [4] = assay: Antiinflammatory activity in mouse RAW264.7 cells assessed as inhibition of LPS/IFNgamma-induced NO production by measuring NO levels incubated with LPS/IFNgamma for 1 hr followed by compound addition measured after 48 hrs by Griess assay (reference value: 55 +/- 2.6 microM); format: functional
RAW264.7 [5] = assay: Antiinflammatory activity in mouse RAW264.7 cells assessed as inhibition of LPS-induced CCL-2 production by measuring CCL-2 levels incubated with LPS for 1 hr followed by compound addition measured after 48 hrs by ELISA (reference value: 12.73 +/- 0.10 ng/ml); format: functional
J774.A1 = assay: Antiinflammatory activity in mouse J774A.1 cells assessed as inhibition of LPS-induced IL-1beta production by measuring IL-1beta levels incubated with LPS for 1 hr followed by compound addition measured after 24 hrs by ELISA (reference value: 382.3 +/- 50 pg/ml); format: functional
RAW264.7 [6] = assay: Antiinflammatory activity in mouse RAW264.7 cells assessed as inhibition of LPS-induced IL-6 production by measuring IL-6 levels incubated with LPS for 1 hr followed by compound addition measured after 48 hrs by ELISA (reference value: 2.9 +/- 0.3 ng/ml); format: functional
RAW264.7 [7] = assay: Antiinflammatory activity in mouse RAW264.7 cells assessed as inhibition of LPS-induced IL-12 production by measuring IL-12 levels incubated with LPS for 1 hr followed by compound addition measured after 48 hrs by ELISA (reference value: 4839.2 +/- 2.2 pg/ml); format: functional
RAW264.7 [8] = assay: Antiinflammatory activity in mouse RAW264.7 cells assessed as inhibition of LPS-induced TNFalpha production by measuring TNFalpha levels incubated with LPS for 1 hr followed by compound addition measured after 48 hrs by ELISA (reference value: 58.6 +/- 7.4 ng/ml); format: functional
Murine T-cell line = assay: Antiproliferative activity against Con-A-induced T cells isolated from splenocytes of C57/BL6 mouse at 50 uM incubated with Con-A for 1 hr followed by compound addition measured after 72 hrs by MTT assay; format: functional, cell-based
Summary of the method: (§1)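 C57BL/6 splenocytes (1x10⁵/well) cultured in RPMI 1640 with 10% FBS. Stimulated 1 h with Con A 5 µg/mL (T cells) or E. coli LPS 1 µg/mL (B cells) at 37°C, 5% CO₂. Treated at 50 µM and cultured 72 h more, then read by MTT. Expressed as % proliferation relative to untreated stimulated cells.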

B-cell line = assay: Antiproliferative activity against LPS-induced B cells isolated from splenocytes of C57/BL6 mouse at 50 uM incubated with LPS for 1 hr followed by compound addition measured after 72 hrs by MTT assay; format: functional, cell-based; summary of the method: as §1
RAW264.7 [9] = assay: Immunomodulatory activity in LPS-stimulated mouse RAW264.7 cells assessed as decrease in CD80 expression at 50 uM incubated with LPS for 1 hr followed by compound addition measured after 24 hrs by flow cytometry; format: functional, cell-based
Summary of the method: (§2)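 RAW 264.7 cells (4 x 10⁵/well, triplicate) given E. coli LPS 1 µg/mL for 1 h, then treated at 50 µM for 24 h. Cells Fc-blocked with anti-CD16/32 and stained with FITC anti-CD80, anti-CD86 or anti-MHC II (I-A^b). Two independent experiments.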

RAW264.7 [10] = assay: Immunomodulatory activity in LPS-stimulated mouse RAW264.7 cells assessed as decrease in CD86 expression at 50 uM incubated with LPS for 1 hr followed by compound addition measured after 24 hrs by flow cytometry; format: functional, cell-based; summary of the method: as §2
RAW264.7 [11] = assay: Immunomodulatory activity in LPS-stimulated mouse RAW264.7 cells assessed as decrease in MHC-2 expression at 50 uM incubated with LPS for 1 hr followed by compound addition measured after 24 hrs by flow cytometry; format: functional, cell-based; summary of the method: as §2
Mus musculus [12] = assay: Antiinflammatory activity in Balb/c mouse ear edema model assessed as inhibition of croton oil-induced ear edema at 0.1 mg/ear administered topically immediately post croton oil treatment and measured after 4 hrs relative to control; format: functional
Summary of the method: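 Female Balb/c mice 8–10 weeks old (n = 6/group). 20 µL of 2.5% v/v croton oil applied to the inner surface of the right ear, acetone vehicle to the left. Treatment given topically straight after, 0.1 mg/ear in 20 µL, with acetone as negative control. Killed at 4 h and 6 mm plugs taken from both ears. Edema read as right minus left ear plug weight, mean S.D.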

Mus musculus [13] = assay: Antiinflammatory activity in croton oil-induced Balb/c mouse ear edema model assessed as inhibition of leucocyte infiltration at 0.1 mg/ear administered topically immediately post croton oil treatment and measured after 4 hrs by hematoxylin and eosin staining based light microscopic method; format: functional, organism-based
Summary of the method: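 Ear plugs from the 4 h croton oil edema test in Balb/c mice were fixed 24 h in 70% ethanol, kept in 10% formalin, paraffin-embedded and cut at 4 µm. Sections stained with H&E and leucocyte infiltration judged qualitatively by light microscopy at 400x.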

Mus musculus [14] = assay: Effect on IL-1beta production in ear tissue of croton oil-induced Balb/c mouse ear edema model at 0.1 mg/ear administered topically immediately post croton oil treatment by ELISA; format: functional, organism-based
Summary of the method: (§3)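 Half of each ear plug from the 4 h croton oil edema test (topical 0.1 mg/ear) was homogenized in extraction buffer (BSA 0.5%, PMSF 0.1%, […], EDTA 10mM, aprotinin 20kIU/ml) and spun at 440g for 15 min at 4 °C. IL-1β, IL-6 or CCL-2 in the supernatant measured by ELISA.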

Mus musculus [15] = assay: Inhibition of myeloperoxidase activity in ear tissue of croton oil-induced Balb/c mouse ear edema model at 0.1 mg/ear administered topically immediately post croton oil treatment by spectrophotometric method; format: functional, organism-based
Summary of the method: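 Ear tissue homogenized in PBS and the pellet resuspended in 0.5% HTAB, then given 3 freeze/thaw cycles. Cleared supernatant mixed 1:1 with 6 mM o-phenylenediamine in 10 mM citrate pH 4.5, with 20% H₂O₂ added. Stopped after 15 min with 1 M H₂SO₄ and read spectrophotometrically.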

Mus musculus [16] = assay: Inhibition of IL-6 production in ear tissue of croton oil-induced Balb/c mouse ear edema model at 0.1 mg/ear administered topically immediately post croton oil treatment by ELISA; format: functional, organism-based; summary of the method: as §3
Mus musculus [17] = assay: Inhibition of CCL-2 production in ear tissue of croton oil-induced Balb/c mouse ear edema model at 0.1 mg/ear administered topically immediately post croton oil treatment by ELISA; format: functional, organism-based; summary of the method: as §3
RAW264.7 [18] = assay: Antiinflammatory activity in mouse RAW264.7 cells assessed as inhibition of LPS/IFNgamma-induced NO production at 50 uM incubated with LPS/IFNgamma for 1 hr followed by compound addition measured after 48 hrs by Griess assay relative to control; format: functional

Row | IC50 [3] | SMILES | Activity (RAW264.7 [1]) | Activity (Peritoneal macrophage) | Activity (RAW264.7 [4]) | Activity (RAW264.7 [5]) | Activity (J774.A1) | Activity (RAW264.7 [6]) | Activity (RAW264.7 [7]) | Activity (RAW264.7 [8]) | Activity (Murine T-cell line) | Activity (B-cell line) | Activity (RAW264.7 [9]) | Activity (RAW264.7 [11]) | inhibition at 50 µM (RAW264.7 [18]) | further results
1 | 34.5 µM | COc1ccc(/C=N/c2ccccc2O)cc1O |  |  | 8.1 µM | 9.7 ng/mL | 120.3 pg/mL | 2.4 ng/mL | 7.7 pg/mL | 60.5 ng/mL |  |  | Active | inactive | 90% | 
2 | 35.9 µM | Oc1ccccc1/C=N/c1ccccc1O |  |  | 5.9 µM | 7.2 ng/mL | 62.3 pg/mL | 2.5 ng/mL | 5.5 pg/mL | 58.4 ng/mL | Active | Active | inactive | inactive | 90% | 
3 | 45.8 µM | COc1ccc(/C=N/c2ccccc2O)cc1 |  |  | 4.8 µM | 7.9 ng/mL | 88.2 pg/mL | 2.1 ng/mL | 4.7 pg/mL | 44.2 ng/mL | Active | Active | Active | inactive | 90% | Activity (RAW264.7 [10]): Active; inhibition (INH) (Mus musculus [12]): 40%; inhibition of leucocyte infiltration (qualitative) (Mus musculus [13]): Active; Activity (Mus musculus [14]): inactive; inhibition (Mus musculus [15]): Active; inhibition (Mus musculus [16]): Active; inhibition (Mus musculus [17]): Active
4 | 34.1 µM | O=C(O)c1ccccc1/C=N/c1ccccc1O |  |  | 22.6 µM | 6.1 ng/mL | 76.7 pg/mL | 2.3 ng/mL | 34 pg/mL | 57.4 ng/mL | Active | Active | inactive | inactive |  | 
5 | 36.6 µM | O=C(O)c1ccc(/C=N/c2ccccc2O)cc1 |  |  | 9.5 µM | 3.7 ng/mL | 53.4 pg/mL | 2.2 ng/mL | 12.7 pg/mL | 30.6 ng/mL | Active | Active | Active | inactive | 90% | Activity (RAW264.7 [10]): Active; inhibition (INH) (Mus musculus [12]): 40%; inhibition of leucocyte infiltration (qualitative) (Mus musculus [13]): Active; Activity (Mus musculus [14]): inactive; inhibition (Mus musculus [15]): Active; inhibition (Mus musculus [16]): Active; inhibition (Mus musculus [17]): Active

The remaining lines, values behind:

Row | SMILES | IC50 [3] | Activity (RAW264.7 [1]) | Activity (Peritoneal macrophage) | Activity (RAW264.7 [4]) | Activity (RAW264.7 [5]) | Activity (J774.A1) | Activity (RAW264.7 [6]) | Activity (RAW264.7 [7]) | Activity (RAW264.7 [8]) | Activity (Murine T-cell line) | Activity (B-cell line) | Activity (RAW264.7 [9]) | Activity (RAW264.7 [11]) | inhibition at 50 µM (RAW264.7 [18]) | further results
6 | O=[N+]([O-])c1ccc(N/N=C/c2cc(Br)ccc2O)c([N+](=O)[O-])c1 |  | Toxic | Toxic |  |  |  |  |  |  |  |  |  |  |  | 
7 | COc1ccc(/C=N/Nc2ccccc2)c(O)c1 |  | Toxic | Toxic |  |  |  |  |  |  |  |  |  |  |  | 
8 | Oc1ccc(/C=C/c2cc(O)cc(O)c2)cc1 [RESVERATROL] | 65.6 µM | Non-Toxic |  | 44.5 µM | 6.6 ng/mL | 159.7 pg/mL | 1.6 ng/mL | 1036 pg/mL | 31 ng/mL | Active | Active | Active | inactive | 25% | Activity (RAW264.7 [2]): Toxic; Activity (RAW264.7 [10]): Active; inhibition (INH) (Mus musculus [12]): 40%; inhibition of leucocyte infiltration (qualitative) (Mus musculus [13]): Active; Activity (Mus musculus [14]): inactive; inhibition (Mus musculus [15]): Active; inhibition (Mus musculus [16]): inactive; inhibition (Mus musculus [17]): inactive
9 | O=C(O)c1ccc(/C=N/Nc2ccccc2)cc1 |  | Toxic | Toxic |  |  |  |  |  |  |  |  |  |  |  | 
10 | O=C(O)c1ccc(/C=N/Nc2ccc([N+](=O)[O-])cc2[N+](=O)[O-])cc1 |  | Toxic | Toxic |  |  |  |  |  |  |  |  |  |  |  | 
11 | Oc1ccc(/C=N/c2ccccc2O)c(O)c1 | 49.1 µM |  |  | 14.6 µM | 5.5 ng/mL | 188.3 pg/mL | 2.3 ng/mL | 9.3 pg/mL | 44.8 ng/mL |  |  | Active | inactive | 90% | 
12 | COc1ccc(/C=N/Nc2ccc([N+](=O)[O-])cc2[N+](=O)[O-])cc1O |  | Toxic | Toxic |  |  |  |  |  |  |  |  |  |  |  | 
13 | O=[N+]([O-])c1ccc(/C=N/c2ccccc2S)cc1 |  | Toxic | Toxic |  |  |  |  |  |  |  |  |  |  |  | 
14 | C[C@@H]1C[C@H]2[C@@H]3CCC4=CC(=O)C=C[C@]4(C)[C@@]3(F)[C@@H](O)C[C@]2(C)[C@@]1(O)C(=O)CO [DEXAMETHASONE] |  |  |  |  |  |  |  |  |  |  |  |  |  |  | inhibition (INH) (Mus musculus [12]): 90%; inhibition of leucocyte infiltration (qualitative) (Mus musculus [13]): Active
